High-throughput results as filed in PubChem.
Compounds with a hit are over-represented: about 2.3% of the library has one in this group of screens.
DENV2 CPE rescue = inhibitors of DENV2 cytopathic effect; DENV2-infected cells, cytopathic effect rescue, plate reader; CPE inhibition, % at 9.99 µM; 350,000 tested, 1.7% active; in the data active means CPE inhibition above about 20%, passing the limit was not always enough; tested in BHK-21 cells;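 further: 0% = median of neutral control wells and 100% = median of positive control wells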
Cneo AK release = Cryptococcus neoformans lysis via adenylate kinase release; C. neoformans lysis, adenylate kinase release luminescence, 4 h; normalised: neutral wells 0, clomiphene wells 100; AID 651654; lysis activity, % at 15 µM; 360,000 tested, 0.2% active;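 active means mean lysis activity across replicates of at least 80%, whatever share of replicates individually reach that level; inactive means mean lysis activity below 80%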
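Material: C. neoformans cells; Schedule: 4 h static compound exposure, 37 °C, read 1 h post-reagent; Measured by: adenylate kinase release luminescence; Read-out: signal increase indicating cell lysis; Controls: Clomiphene as positive lysis control.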
PDI inh = PDI (human) enzyme inhibition. P07237. PDI insulin aggregation turbidity, A650, 90 min. inhibition, % at 10 µM. 350,000 tested, 0.052% active. AID 588391;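 active means mean inhibition across replicates of 30% or more, whatever share of single replicates reach that level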
Statin myotox sup = suppression of simvastatin myotoxicity | C2C12 myotubes + simvastatin, ATP luminescence, 48 h; scaled: DMSO 0, geranylgeraniol control 100 | rescue of ATP level, % at 7.49 µM | 330,000 tested, 0.78% active | AID 602340;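 active means mean ATP rescue above about 67%, or every replicate alone reaching that limit, limit read from the data, passing the limit was not always enough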;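 further: myotubes were challenged with 10 µM simvastatin during compound exposure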
ERp5 inh = inhibitors of human ERp5. ERp5 insulin aggregation, absorbance 650 nm, 90 min. inhibition, % at 9.99 µM. 350,000 tested, 0.05% active;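 active means mean replicate inhibition above about 25%, with every replicate also reaching it, limit read from the data, passing the limit was not always enough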
Target sequence (Q15084 whole entry, looked up): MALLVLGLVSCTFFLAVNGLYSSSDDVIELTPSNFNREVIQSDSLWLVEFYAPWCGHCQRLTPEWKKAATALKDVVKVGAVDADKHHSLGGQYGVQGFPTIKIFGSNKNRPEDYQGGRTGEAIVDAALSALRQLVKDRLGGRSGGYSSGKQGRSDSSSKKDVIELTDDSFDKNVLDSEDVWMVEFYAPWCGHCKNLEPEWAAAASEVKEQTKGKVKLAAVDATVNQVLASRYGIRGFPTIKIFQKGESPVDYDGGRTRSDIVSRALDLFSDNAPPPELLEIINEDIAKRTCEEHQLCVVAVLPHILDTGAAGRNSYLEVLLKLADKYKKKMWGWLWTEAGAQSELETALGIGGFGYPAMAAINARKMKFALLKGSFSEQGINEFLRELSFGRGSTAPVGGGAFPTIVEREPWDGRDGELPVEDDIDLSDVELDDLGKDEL
CFTR F508del cor = CFTR F508del correction in bronchial cells; CFBE cells, YFP halide quenching; stimulated with forskolin plus potentiator P3; % fluorescence drop versus neutral controls; activity (quench increase), % at 7.58 µM; 350,000 tested, 0.36% active;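 active means mean added fluorescence quench of at least 8% versus neutral control, with both replicates also reaching 8%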;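 further: cells transiently co-express mutant CFTR-F508del with the halide-sensitive YFP; corrector assay measuring rescue of mutant channel to the surface after 24 h compound exposure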
* marks the source's active call; other numbers are inactive results; ? = inconclusive; / = not tested or not shown.

SMILES	DENV2 CPE rescue	Cneo AK release	PDI inh	Statin myotox sup	ERp5 inh	CFTR F508del cor
COc1ccc(NC(=O)Nc2cccc3c2O[C@@H](CN(C)Cc2ccncc2)[C@@H](C)CN([C@@H](C)CO)C3=O)cc1	-3	36	/	-2	10	-1
Cc1ccccc1-c1ccc([C@@H]2[C@@H](CO)N3CCCCN(C(=O)c4cccnc4)C[C@H]23)cc1	49*	-3	/	-2	-2	-1
CCCCC(=O)Nc1ccc(NC(=O)c2cc(OC)c(OC)c(OC)c2)cn1	/	1	2	82*	/	/
CCN(C(C)=O)c1cnc(C=NNC(N)=S)c2ccccc12	-2	/	1	/	5	3
COCC(=O)NC[C@@H]1[C@@H](c2ccc(C3=CCCC3)cc2)[C@@H](CO)N1C(=O)C1CC1	25*	-4	/	0	-1	0
COc1cccc(-c2ccc(CC[C@H]3O[C@H]4CC[C@@H](CO)O[C@H]4C[C@@H]3NC(=O)c3cnccn3)cc2)c1	?	/	/	/	1	-2
CC(C)C[C@@H]1NC(=O)[C@H]2C[C@@H](C(=O)NCCCCCN)[C@@H](c3cccc(OCCO)c3)N2C1=O	32*	-3	/	/	4	-1
COc1ccc(C(=O)c2cc([N+](=O)[O-])ccc2N2CCOCC2)cc1	-8	/	3	/	7	11*
O=C1c2cccc3c(O)ccc(c23)C(=O)N1c1ccc(Cl)cc1	-7	0	-3	-8	3	19*
CO[C@@H]1CN(C)C(=O)c2ccc(NC(=O)C3CCOCC3)cc2OC[C@@H](C)N(CC2CC2)C[C@H]1C	1	4	/	6	-4	4
CN(C)CC(=O)Nc1ccc2c(c1)[C@@H]1C[C@H](CC(=O)NCc3cccnc3)O[C@@H](CO)[C@@H]1O2	0	18	/	-13	12	1
C[C@@H]1CN([C@H](C)CO)C(=O)c2cc(NS(=O)(=O)c3ccc(Cl)cc3)ccc2O[C@@H](C)CCCCO[C@@H]1CN(C)C(=O)CCCN(C)C	22*	-2	/	/	-4	0
O=C(CCOc1ccccc1)N1CCN(S(=O)(=O)c2cccs2)CC1	/	-1	16	78*	/	/
CCCC(=O)Nc1ccc2c(c1)C(=O)N(C)[C@@H]1CC[C@H](CC(=O)NCc3ccccc3Cl)O[C@@H]1CO2	-15	2	/	-23	5	-3
Cc1ccc(N(C)C)cc1	22*	/	/	/	1	2
COCC(=O)Nc1ccc2c(c1)[C@H]1C[C@H](CC(=O)NCc3ccccc3)O[C@@H](CO)[C@H]1O2	21*	0	/	-5	3	-3
C[C@H]1CCCCO[C@H](CN(C)C(=O)Nc2ccc(C(F)(F)F)cc2)[C@@H](C)CN([C@@H](C)CO)C(=O)c2cc(NS(=O)(=O)c3ccccc3)ccc2O1	18	-8	/	/	0	1
C[C@H](NC(=O)C[C@H]1CC[C@H]2[C@@H](COC[C@@H](O)CN2C)O1)c1ccccc1	3	0	/	8	0	-1
Cc1ccccc1NS(=O)(=O)c1ccc(C(=O)N2CCN(S(=O)(=O)c3ccccc3)CC2)cc1	?	0	0	21	20	0
COc1ccc(NC(=O)N(C)C[C@@H]2Oc3ccc(NC(=O)Nc4ccc(F)cc4)cc3C(=O)N([C@@H](C)CO)C[C@@H]2C)cc1	4	1	/	-17	0	0
COc1cccc(-c2ccc([C@@H]3[C@H](CO)N4CCCCN(CC5CCOCC5)C[C@@H]34)cc2)c1	-4	0	/	/	3	-1
CO[C@@H](CN(C)Cc1cc(F)ccc1F)[C@H](C)CN([C@H](C)CO)S(=O)(=O)c1ccc(F)cc1	17	2	/	-3	-5	0
COc1ccc(OC)c2[nH]c(C(=O)N/N=C/c3ccccc3O)cc12	0	-1	8	-19	0	14*
COc1ccc(NC(=O)Nc2ccc3c(c2)C(=O)N([C@@H](C)CO)C[C@H](C)[C@@H](CN(C)C(=O)C2CCCCC2)OCCCC[C@H](C)O3)cc1	39*	3	/	41	-4	2
COc1ccc(/C=C2\CN(Cc3ccccc3)C/C(=C\c3ccc(OC)c(O)c3)C2=O)cc1O	-5	0	54*	99*	0	-4
SMILES	DENV2 CPE rescue	Cneo AK release	PDI inh	Statin myotox sup	ERp5 inh	CFTR F508del cor
O=C(C[C@H]1CC[C@H](NC(=O)C2CC2)[C@H](CO)O1)NCCCN1CCOCC1	-6	11	/	-9	2	-1
CC(C)NC(=O)Nc1ccc2c(c1)CC(=O)N([C@@H](C)CO)C[C@@H](C)[C@@H](CN(C)S(=O)(=O)c1ccc(Cl)cc1)O2	3	102*	/	-19	2	-3
C[C@H](CO)N1C[C@H](C)[C@@H](CN(C)C(=O)Nc2ccc3c(c2)OCO3)Oc2cc(C3=CCCC3)ccc2S1(=O)=O	6	-1	/	-100	1	1
Cc1ccc(S(=O)(=O)Nc2ccc3c(c2)C(=O)N([C@@H](C)CO)C[C@@H](C)[C@@H](CN(C)Cc2ccc(C(F)(F)F)cc2)OCCCC[C@H](C)O3)cc1	-6	54	/	/	0	2
Clc1c(-c2ccccc2)nc2ccccn12	13	-2	-2	6	2	2
N#C[C@H]1[C@@H](c2ccc(C#Cc3ccccc3F)cc2)[C@@H](CO)N1C(=O)C1CCOCC1	8	-2	/	-14	1	-4
CCC(=O)N1CC2(C1)[C@H](c1ccccc1)[C@H](CO)N2C(=O)c1cccnc1	24*	/	/	/	-1	-1
C[C@@H]1CN([C@H](C)CO)C(=O)c2cc(NS(C)(=O)=O)ccc2O[C@H]1CN(C)S(=O)(=O)c1ccccc1	/	/	/	/	/	2
Cc1nnc(SCC(=O)NC2CCCc3ccccc32)n1-c1ccccc1 (stereo not drawn)	83*	/	7	/	1	1
O=C(c1ccncc1)N1CC(=O)N2[C@H](CO)[C@H](c3ccc(/C=C/c4ccccc4)cc3)[C@@H]2C1	-1	/	/	/	3	2
CN1C(=O)c2cc(NS(=O)(=O)c3cccc(F)c3)ccc2OC[C@H]2O[C@H](CC(=O)O)CC[C@H]21	-12	97*	/	-13	0	-3
O=C1CN(S(=O)(=O)Cc2ccccc2)C[C@@H]2[C@@H](c3ccc(C#Cc4cccc(F)c4)cc3)[C@H](CO)N12	11	/	/	/	2	8.1*
COc1cccc(-c2nc(N3CCN(C)CC3)c3ccccc3n2)c1O	4	/	4	?	0	14*
O=C(Cc1ccccc1)N1CC[C@@H]2[C@H](CO)Nc3ccc(Br)cc3[C@@H]21	8	-9	/	11	4	-4
Cc1ccc(S(=O)(=O)Nc2ccc3c(c2)C(=O)N([C@@H](C)CO)C[C@H](C)[C@@H](CN(C)S(C)(=O)=O)OCCCC[C@@H](C)O3)cc1	26*	1	/	/	0	0
COc1ccc(/C=N/NC(=S)Nc2ccccc2[N+](=O)[O-])cc1O	-1	-11	0	/	0	8.8*
CO[C@H]1CC[C@@H]2CCN(C)C(=O)[C@H](C)[C@H](OC)CN(C)C(=O)c3cccc(C#N)c3OC[C@@H]1O2	-10	-1	/	4	1	-2
O=C(Nc1cccc(C(F)(F)F)c1)c1csc([C@H]2C[C@H](O)[C@@H](CO)O2)n1	-1	0	-4	-20	3	-1
O=C1NC(=O)C2(CCc3ccccc32)N1 (stereo not drawn)	/	-1	-3	65*	/	/
